Experimental findings from ChEMBL document CHEMBL1817556, “Substituted lactam and cyclic azahemiacetals modulate Pseudomonas aeruginosa quorum sensing” (Bioorg Med Chem, 2011) are described below.

The target in test [1] is T1, Transcriptional activator protein LasR (Pseudomonas aeruginosa (strain ATCC 15692 / PAO1 / 1C / PRS 101 / LMG12228), UniProt P25084).
T1 sequence (P25084 whole entry): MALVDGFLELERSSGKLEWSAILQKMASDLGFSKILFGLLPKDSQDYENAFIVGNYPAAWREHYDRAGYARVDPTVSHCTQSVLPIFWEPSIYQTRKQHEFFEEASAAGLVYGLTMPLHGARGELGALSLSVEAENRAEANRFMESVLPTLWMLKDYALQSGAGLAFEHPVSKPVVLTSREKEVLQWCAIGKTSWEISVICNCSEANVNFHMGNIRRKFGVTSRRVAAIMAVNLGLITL
The experiment in a line: Inhibition of Pseudomonas aeruginosa LasR.

Test [2] addresses T2, Acyl-homoserine-lactone synthase (Pseudomonas aeruginosa (strain ATCC 15692 / PAO1 / 1C / PRS 101 / LMG12228)) (UniProt P33883).
T2 sequence (whole entry): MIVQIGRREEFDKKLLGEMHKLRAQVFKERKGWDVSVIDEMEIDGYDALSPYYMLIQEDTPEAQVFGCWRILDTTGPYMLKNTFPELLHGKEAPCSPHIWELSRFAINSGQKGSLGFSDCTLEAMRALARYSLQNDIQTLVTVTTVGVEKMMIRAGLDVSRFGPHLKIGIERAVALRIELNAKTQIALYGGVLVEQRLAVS
The test can be described thus: Modulation of Pseudomonas aeruginosa lacZ-fused lasI expressed in Escherichia coli DH5alpha co-expressing pBAD-lasR assessed as 3-oxo-C12-AHL-induced effect at 0.69 mM after 3 hrs by beta-galactosidase assay relative to control. An outline of the steps: (§1)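 E. coli DH5α carrying pSC11 (PlasI-lacZ translational fusion) and pJN105L (PBAD-lasR) was grown overnight in LB with ampicillin (100 μg/ml) and gentamicin (15 μg/ml), then diluted to OD600 0.150. Arabinose (0.2% w/v), 3-oxo-C12-AHL (2 μM) and test compound or DMSO were added. Cultures were shaken 3 h at 37 °C. β-Galactosidase activity was read in Miller units and expressed as % of the solvent sample. Triplicates per biological replicate, repeated at least twice; paired two-tailed t-test.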

In test [3] the target is 3-(3-hydroxydecanoyloxy)decanoate synthase (Pseudomonas aeruginosa (strain ATCC 15692 / PAO1 / 1C / PRS 101 / LMG12228)) (UniProt Q51559). The test can be described thus: Modulation of Pseudomonas aeruginosa lacZ-fused rhlA expressed in Escherichia coli DH5alpha co-expressing Ptac-rhlR assessed as C4-AHL-induced effect at 0.69 mM after 4 hrs by beta-galactosidase assay relative to control. An outline of the steps:
(§2)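 E. coli DH5α carrying pECP61.5 (Ptac-rhlR, PrhlA-lacZ), grown overnight in LB with ampicillin 100 μg/ml and diluted to OD600 0.150. At OD600 1.0, 1 mM IPTG, 2 μM C4-HSL and compound or DMSO were added. Cultures were shaken 4 h at 37 °C, then β-galactosidase was read in Miller units. Activity is % of solvent sample, from triplicates per biological replicate, with at least two repeats.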

For test [4], the target named is T2, Acyl-homoserine-lactone synthase (Pseudomonas aeruginosa (strain ATCC 15692 / PAO1 / 1C / PRS 101 / LMG12228)). The experiment in a line: Modulation of Pseudomonas aeruginosa lacZ-fused lasI expressed in Escherichia coli DH5alpha co-expressing pBAD-lasR assessed as 3-oxo-C12-AHL-induced effect at 0.34 mM after 3 hrs by beta-galactosidase assay relative to control. An outline of the steps:
as §1

Test [5] addresses 3-(3-hydroxydecanoyloxy)decanoate synthase (Pseudomonas aeruginosa (strain ATCC 15692 / PAO1 / 1C / PRS 101 / LMG12228)) (UniProt Q51559). The experiment in a line: Modulation of Pseudomonas aeruginosa lacZ-fused rhlA expressed in Escherichia coli DH5alpha co-expressing Ptac-rhlR assessed as C4-AHL-induced effect at 0.17 mM after 4 hrs by beta-galactosidase assay relative to control. An outline of the steps:
(§3)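 rhl reporter: E. coli DH5α carrying pECP61.5 (Ptac-rhlR, PrhlA-lacZ) was grown overnight in LB with ampicillin (100 μg/ml) only, then diluted to OD600 0.150. It was induced with 1 mM IPTG, and 2 μM C4-HSL plus compound or DMSO were added at OD600 1.0. Cultures were shaken 4 h at 37 °C. β-Galactosidase activity was read in Miller units as % of the solvent sample. Triplicates per biological replicate, at least two repeats; paired two-tailed t-test.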

Test [6] shares this target. The test can be described thus: Modulation of Pseudomonas aeruginosa lacZ-fused rhlA expressed in Escherichia coli DH5alpha co-expressing Ptac-rhlR assessed as C4-AHL-induced effect at 0.52 mM after 4 hrs by beta-galactosidase assay relative to control. The method in brief:
as §3

Test [7] addresses T2, Acyl-homoserine-lactone synthase (Pseudomonas aeruginosa (strain ATCC 15692 / PAO1 / 1C / PRS 101 / LMG12228)). The experiment in a line: Modulation of Pseudomonas aeruginosa lacZ-fused lasI expressed in Escherichia coli DH5alpha co-expressing pBAD-lasR assessed as 3-oxo-C12-AHL-induced effect at 0.17 mM after 3 hrs by beta-galactosidase assay relative to control. An outline of the steps: as §1

Test [8] has the same target. The experiment in a line: Modulation of Pseudomonas aeruginosa lacZ-fused lasI expressed in Escherichia coli DH5alpha co-expressing pBAD-lasR assessed as 3-oxo-C12-AHL-induced effect at 0.52 mM after 3 hrs by beta-galactosidase assay relative to control. An outline of the steps:
as §1

The target in test [9] is 3-(3-hydroxydecanoyloxy)decanoate synthase (Pseudomonas aeruginosa (strain ATCC 15692 / PAO1 / 1C / PRS 101 / LMG12228)) (UniProt Q51559). The test can be described thus: Modulation of Pseudomonas aeruginosa lacZ-fused rhlA expressed in Escherichia coli DH5alpha co-expressing Ptac-rhlR assessed as C4-AHL-induced effect at 0.34 mM after 4 hrs by beta-galactosidase assay relative to control. An outline of the steps: as §3

In test [10] the target is T2, Acyl-homoserine-lactone synthase (Pseudomonas aeruginosa (strain ATCC 15692 / PAO1 / 1C / PRS 101 / LMG12228)). The experiment in a line: Modulation of Pseudomonas aeruginosa lacZ-fused lasI expressed in Escherichia coli DH5alpha co-expressing pBAD-lasR at 0.002 mM after 3 hrs by beta-galactosidase assay relative to control. An outline of the steps: as §1
Test [11] shares this target. The experiment in a line: Modulation of Pseudomonas aeruginosa lacZ-fused lasI expressed in Escherichia coli DH5alpha co-expressing pBAD-lasR assessed as 3-oxo-C12-AHL-induced effect at 0.58 mM after 3 hrs by beta-galactosidase assay relative to control. The method in brief: as §1
In test [12] the target is 3-(3-hydroxydecanoyloxy)decanoate synthase (Pseudomonas aeruginosa (strain ATCC 15692 / PAO1 / 1C / PRS 101 / LMG12228)) (UniProt Q51559). The test can be described thus: Modulation of Pseudomonas aeruginosa lacZ-fused rhlA expressed in Escherichia coli DH5alpha co-expressing Ptac-rhlR assessed as C4-AHL-induced effect at 0.87 mM after 4 hrs by beta-galactosidase assay relative to control. An outline of the steps: as §2

Test [13] shares this target. The test can be described thus: Modulation of Pseudomonas aeruginosa lacZ-fused rhlA expressed in Escherichia coli DH5alpha co-expressing Ptac-rhlR assessed as C4-AHL-induced effect at 0.58 mM after 4 hrs by beta-galactosidase assay relative to control. An outline of the steps:
as §2

The target of test [14] is T2, Acyl-homoserine-lactone synthase (Pseudomonas aeruginosa (strain ATCC 15692 / PAO1 / 1C / PRS 101 / LMG12228)). The experiment in a line: Modulation of Pseudomonas aeruginosa lacZ-fused lasI expressed in Escherichia coli DH5alpha co-expressing pBAD-lasR assessed as 3-oxo-C12-AHL-induced effect at 1.16 mM after 3 hrs by beta-galactosidase assay relative to control. An outline of the steps:
as §1

For test [15] the target is unchanged. The experiment in a line: Modulation of Pseudomonas aeruginosa lacZ-fused lasI expressed in Escherichia coli DH5alpha co-expressing pBAD-lasR assessed as 3-oxo-C12-AHL-induced effect at 0.87 mM after 3 hrs by beta-galactosidase assay relative to control. An outline of the steps:
as §1

Test [16] has as its target 3-(3-hydroxydecanoyloxy)decanoate synthase (Pseudomonas aeruginosa (strain ATCC 15692 / PAO1 / 1C / PRS 101 / LMG12228)) (UniProt Q51559). The experiment in a line: Modulation of Pseudomonas aeruginosa lacZ-fused rhlA expressed in Escherichia coli DH5alpha co-expressing Ptac-rhlR assessed as C4-AHL-induced effect at 0.29 mM after 4 hrs by beta-galactosidase assay relative to control. The method in brief:
as §3

For test [17], the target named is T2, Acyl-homoserine-lactone synthase (Pseudomonas aeruginosa (strain ATCC 15692 / PAO1 / 1C / PRS 101 / LMG12228)). The experiment in a line: Modulation of Pseudomonas aeruginosa lacZ-fused lasI expressed in Escherichia coli DH5alpha co-expressing pBAD-lasR assessed as 3-oxo-C12-AHL-induced effect at 0.29 mM after 3 hrs by beta-galactosidase assay relative to control. An outline of the steps: as §1

The target of test [18] is 3-(3-hydroxydecanoyloxy)decanoate synthase (Pseudomonas aeruginosa (strain ATCC 15692 / PAO1 / 1C / PRS 101 / LMG12228)) (UniProt Q51559). The experiment in a line: Modulation of Pseudomonas aeruginosa lacZ-fused rhlA expressed in Escherichia coli DH5alpha co-expressing Ptac-rhlR assessed as C4-AHL-induced effect at 1.16 mM after 4 hrs by beta-galactosidase assay relative to control. The method in brief:
as §2

For orientation: IC50 means the concentration that gives 50% inhibition. Higher therefore signals lower potency. `O=C(Cc1cccc([N+](=O)[O-])c1)N[C@H]1CCOC1=O` gave a half-maximal inhibitory concentration (IC50) in test [1] of 610 nM.

Consider `CCCCCCCCCSC[C@H]1NC(O)[C@H](O)[C@@H]1O` (mixture of isomers), for which the Activity in test [2] turned out to be 53%; in test [3], 121%; in test [4], 78%; in test [5], 98%; in [6] it was 116%; in test [7] it was 78%. Further, the Activity came out at 71% in test [8] and 127% in [9].

`CCCCCCCCCC(=O)CC(=O)N[C@H]1CCOC1=O`: in test [10], the Activity is 100%.

Turning to `CCCSC[C@@H]1CCC(=O)N1`, the Activity in test [11] was found to be 72%; in [12] it was 104%; in test [13] it was 118%; in test [14], 43%; in [15] it was 51%; in test [16], 104%. In addition, the Activity was 90% in [17] and 108% in test [18].

`CCCCCCCCCCCC(=O)N[C@H]1CCSC1=O`: the concentration for half-maximal inhibition (IC50) in test [1] came out at 40 nM.
